Assay results: ChEMBL document CHEMBL4251686, “Withaferin A and Withanolide D Analogues with Dual Heat-Shock-Inducing and Cytotoxic Activities: Semisynthesis and Biological Evaluation” (J Nat Prod, 2018)
pIC50: −log10 of the molar value. Activity calls are given as the source filed them. The calls are words filed in the database; no cut-off is given here. Residues, ends and D or L forms follow the SMILES beside them. *: point of attachment. Cbz = O=C(OCc1ccccc1)*

Legend:
[1] = test system: HEK-293T; assay: Induction of heat shock response in GFP-tagged human 293T cells at 1 to 5 uM after overnight incubation by luciferase reporter gene based luminometric method; format: functional, cell-based
Summary of the method: (§1)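 Heat-shock reporter 293T cells (GFP–firefly luciferase under HSP70B′ promoter elements, FACS-enriched high responders) were seeded at 20 000 cells/well in 384-well plates and exposed to compounds at 1.0 or 5.0 μM overnight. Luciferase activity measured by luminometer. Maximal induction expressed as fold over control (Log2), mean of two biological replicates.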

[2] = Cytotoxicity against human CHP100 cells assessed as reduction in cell viability after 24 hrs by resazurin dye based Alamar blue assay; format: functional; conditions: CHP100, 24 h
[3] = test system: HEK-293T; assay: Cytotoxicity against human 293T cells assessed as reduction in cell viability after 72 hrs by resazurin dye based Alamar blue assay; format: functional
[4] = test system: HEK-293T; assay: Induction of heat shock response in GFP-tagged human 293T cells after overnight incubation by luciferase reporter gene based luminometric method relative to control; format: functional
[5] = test system: HEK-293T; assay: Ratio of induction of heat shock response in GFP-tagged human 293T cells to IC50 for cytotoxicity against human 293T cells; format: functional
[6] = test system: HEK-293T; assay: Induction of heat shock response in GFP-tagged human 293T cells at 1 uM after overnight incubation by luciferase reporter gene based luminometric method; format: functional, cell-based; summary of the method: as §1
[7] = test system: HEK-293T; assay: Induction of heat shock response in GFP-tagged human 293T cells at 5 uM after overnight incubation by luciferase reporter gene based luminometric method; format: functional, cell-based; summary of the method: as §1

SMILES	Activity [1]	pIC50 [2]	pIC50 [3]	AUC [4]	Ratio [5]	Activity [6]	Activity [7]
CC(=O)OCC1=C(C)C[C@H]([C@@H](C)[C@H]2[C@@H](OC(C)=O)C[C@H]3[C@@H]4C[C@H]5O[C@]56[C@@H](OC(C)=O)C=CC(=O)[C@]6(C)[C@H]4CC[C@]23C)OC1=O	Active	7.23	7.06	196	2.23	–	–
CC(C)c1cc(-c2n[nH]c(=O)n2-c2ccc3c(ccn3C)c2)c(O)cc1O [GANETESPIB]	–	–	–	59	–	–	–
CC1=C(CO)C(=O)O[C@@H]([C@@H](C)[C@H]2CC[C@H]3[C@@H]4C[C@H]5O[C@]56[C@@H](O)C=CC(=O)[C@]6(C)[C@H]4CC[C@]23C)C1 [WITHAFERIN A]	Active	6.37	6.52	68	0.23	–	–
CC1=C(C)C(=O)O[C@@H]([C@](C)(O)[C@H]2CC[C@H]3[C@@H]4C[C@H]5O[C@]56C(=O)C=CC(=O)[C@]6(C)[C@H]4CC[C@]23C)C1	–	–	–	–	–	Active	–
CC(=O)O[C@H]1C=CC(=O)[C@]2(C)[C@H]3CC[C@]4(C)[C@@H]([C@@](C)(O)[C@H]5CC(C)=C(C)C(=O)O5)CC[C@H]4[C@@H]3C[C@H]3O[C@]132	–	6.53	6.85	–	0.5	Active	–
CC(=O)OCC1=C(C)C[C@H]([C@@H](C)[C@H]2CC[C@H]3[C@@H]4C[C@H]5O[C@]56[C@@H](OC(C)=O)C=CC(=O)[C@]6(C)[C@H]4CC[C@]23C)OC1=O	Active	–	–	351	–	–	–
CC(=O)OCC1=C(C)C[C@H]([C@@H](C)[C@H]2CC[C@H]3[C@@H]4C[C@H]5O[C@]56[C@H](OC(C)=O)C=CC(=O)[C@]6(C)[C@H]4CC[C@]23C)OC1=O	Active	–	–	–	–	–	–
CC(=O)O[C@H]1C[C@H]2[C@@H]3C[C@H]4O[C@]45[C@@H](OC(C)=O)C=CC(=O)[C@]5(C)[C@H]3CC[C@]2(C)[C@H]1[C@@](C)(O)[C@H]1CC(C)=C(C)C(=O)O1	–	–	–	–	–	Active	–
CC1=C(C)C(=O)O[C@@H]([C@](C)(O)[C@H]2CC[C@H]3[C@@H]4C[C@H]5O[C@]56[C@@H](O)C=CC(=O)[C@]6(C)[C@H]4CC[C@]23C)C1 [WITHANOLIDE D]	–	6.49	6.15	13	0.02	Active	–
CC(C)C[C@@H](C=O)NC(=O)[C@H](CC(C)C)NC(=O)[C@H](CC(C)C)NC(=O)OCc1ccccc1 [MG-132] (Cbz-Leu-Leu-Leu-aldehyde)	–	–	–	332	–	–	–
CC1=C(CO)C(=O)O[C@@H]([C@@H](C)[C@H]2CC[C@H]3[C@@H]4C[C@H]5O[C@]56[C@H](O)C=CC(=O)[C@]6(C)[C@H]4CC[C@]23C)C1	–	6.51	6.60	44	0.18	–	Active
CC(=O)OCC1=C(C)C[C@H]([C@@H](C)[C@H]2[C@@H](OC(C)=O)C[C@H]3[C@@H]4C[C@H](I)[C@]5(O)[C@@H](OC(C)=O)C=CC(=O)[C@]5(C)[C@H]4CC[C@]23C)OC1=O	Active	6.33	6.38	235	0.56	–	–
CC(=O)OCC1=C(C)C[C@H]([C@@H](C)[C@H]2CC[C@H]3[C@@H]4C[C@H]5O[C@]56[C@@H](OC(C)=O)C=CC(=O)[C@]6(C)[C@H]4C[C@@H](OC(C)=O)[C@]23C)OC1=O	Active	6.92	6.94	419	3.61	–	–
